From PubChem
This is a sample that favours compounds with a hit; in the whole collection about 3.5% have one here.
MrgX1 PAM = positive allosteric modulators of MrgX1, primary screen, HEK293 cells, Fluo-4 calcium flux. Mas-related G-protein coupled receptor member X1 (Homo sapiens), Q96LB2. FDSS; hits give high values. B-score at 10 µM. 0.63% of 310,000 active. AID 588675, 2011;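 active = plate-corrected calcium response at least 3 library SD above typical, normal starting fluorescence, not activating the receptor alone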;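 note: compound read alongside a low EC10 to EC30 dose of BAM8-22 agonist; peak minus trough fluorescence over baseline measured at the second addition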
Target sequence (Q96LB2 whole entry, looked up): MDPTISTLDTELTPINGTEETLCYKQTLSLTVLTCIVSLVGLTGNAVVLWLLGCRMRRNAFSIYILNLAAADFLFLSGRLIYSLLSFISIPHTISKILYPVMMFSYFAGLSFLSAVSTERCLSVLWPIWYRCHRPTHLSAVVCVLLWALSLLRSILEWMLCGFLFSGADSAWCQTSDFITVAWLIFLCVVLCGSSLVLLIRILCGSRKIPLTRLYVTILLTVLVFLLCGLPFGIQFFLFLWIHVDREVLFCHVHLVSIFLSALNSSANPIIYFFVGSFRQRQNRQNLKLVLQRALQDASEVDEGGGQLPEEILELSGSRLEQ
MrgX1 agonist = agonists of human MrgX1 receptor, primary screen, HEK293 cells, Fluo-4 calcium flux. 0.44% of 310,000 active. Mas-related G-protein coupled receptor member X1 (Homo sapiens), Q96LB2. B-score at 10 µM. Fluo-4 calcium fluorescence, agonist mode; hits give high values. AID 588627, 2011;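 active = calcium response B-score plate-corrected fluorescence ratio at least 3 library SD, with starting fluorescence B-score inside 5 SD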
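Material: MrgX1-expressing HEK293 cells / Dosing: compound as first of three additions / Incubation: overnight seeding, then 1 h dark dye loading / Signal: Fluo-4 NW calcium fluorescence / Evaluation: B-scored fluorescence response ratio / Benchmarks: positive and negative control wells on each plate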
RGS4 block = RGS4 inhibitors, primary screen, cell-based, HEK293 M3R inducible RGS4, calcium flux | Regulator of G-protein signaling 4 (Homo sapiens), P49798 | Fluo-4 calcium flux; hits give high values; triggered by carbachol at its EC20 | B-score at 10 µM | 0.45% of 310,000 active;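 active = B-score, a plate-corrected calcium signal, over three deviations above library mean, with baseline fluorescence within five deviations of library mean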;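 note: RGS4 expression induced by doxycycline in cells with stable M3 receptor; B-score is computed from the integrated fluorescence ratio over baseline after carbachol; higher B-score means a larger calcium signal and so more RGS4 inhibition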
Target sequence (P49798 whole entry, looked up): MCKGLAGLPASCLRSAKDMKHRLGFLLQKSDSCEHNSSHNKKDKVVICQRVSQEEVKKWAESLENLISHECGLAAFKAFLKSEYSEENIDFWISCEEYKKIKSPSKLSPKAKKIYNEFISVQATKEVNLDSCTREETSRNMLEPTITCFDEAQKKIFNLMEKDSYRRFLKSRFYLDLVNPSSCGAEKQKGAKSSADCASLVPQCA
MrgX1 antagonist = antagonists of human MrgX1 receptor, primary screen, HEK293 cells, Fluo-4 calcium flux. Mas-related G-protein coupled receptor member X1 (Homo sapiens), Q96LB2. BAM8-22 antagonism; hits give low values. B-score at 10 µM. 1.3% of 310,000 active. AID 588676, 2011;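 active = calcium-response B-score plate-corrected more than 3 library SD below zero, starting fluorescence within 5 deviations, no agonist response on first addition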;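 note: peak minus trough fluorescence over baseline after final BAM8-22 challenge near maximal dose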
RGS4 act = RGS4 potentiators or activators, primary screen, cell-based, HEK293 M3R inducible RGS4, calcium flux; carbachol calcium flux Fluo4; hits give low values; B-score at 10 µM; 0.92% of 310,000 active; AID 463111, 2010;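 active = B-score of the integrated calcium signal more than 4 SD below the library mean, with starting fluorescence not abnormally high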;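 note: negative B-score means reduced calcium response which marks RGS4 activation or potentiation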
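Detection: kinetic calcium fluorescence imaging with Fluo4-AM dye, 2 µM / Material: HEK293 cells with stable M3R and inducible RGS4 / Schedule: recording 10 s baseline at 1 Hz, 100 s post-agonist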
MrgX1 ant reconf = MrgX1 receptor antagonists, duplicate retest, confirmation, HEK293 cells, Fluo-4 calcium flux. remaining BAM8-22 calcium response % of control (hits give low values), % at 10 µM. BAM8-22 calcium flux; hits give low values. shares compounds with MrgX1 antagonist. 19% of 2,300 active;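 active = remaining agonist calcium response no higher than 100% minus 3 SD of agonist-only control wells, with starting fluorescence near control levels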;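 note: agonist BAM8-22 given at a near maximal EC90 to ECmax level; peak minus minimum fluorescence divided by baseline after agonist addition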
HEK293 Ca flux = nonspecific calcium signal in parental HEK293, confirmation, counter-screen for MrgX1 antagonist project, parental HEK293 cells, Fluo-4 calcium flux | shares compounds with MrgX1 antagonist | Fluo-4 calcium fluorescence, FDSS | fluorescence ratio F(max-min)/F0 at 10 µM | 2% of 4,000 active;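 active = duplicate-averaged calcium fluorescence ratio at least three times the standard deviation of buffer wells, a nonspecific response in parental cells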
HEK293 Ca counter = calcium response in parental HEK293 cells, primary screen, counter-screen for MrgX1 allosteric activator project, cell-based, Fluo-4 calcium flux, duplicate; shares compounds with MrgX1 antagonist; Fluo-4 fluorescence ratio; hits give high values; fluorescence ratio F(max-min)/F0 at 10 µM; 0.4% of 4,000 active; AID 624114, 2012;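 active = calcium fluorescence ratio, averaged over duplicates, at least 3 SD of the buffer-well ratio, meaning a nonspecific response in receptor-free cells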;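 note: untransfected parental HEK293 lacking MrgX1 used as counterscreen for MrgX1 allosteric activators; fluorescence change taken during the second addition on a kinetic imager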
HEK293 Ca cntr2 = calcium response in parental HEK293 cells, primary screen, counter-screen for MrgX1 agonist project, cell-based, Fluo-4 calcium flux, duplicate, agonist mode; Fluo-4 calcium fluorescence (FDSS); hits give high values; shares compounds with MrgX1 antagonist; 8.7% of 4,000 active; fluorescence ratio F(max-min)/F0 at 10 µM;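 active = calcium fluorescence ratio at least three times the spread of buffer wells, meaning a non-specific response in parental cells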
* marks the source's active call; other numbers are inactive results; i = inactive; / = no result given.

SMILES	MrgX1 PAM	MrgX1 agonist	RGS4 block	MrgX1 antagonist	RGS4 act	MrgX1 ant reconf	HEK293 Ca flux	HEK293 Ca counter	HEK293 Ca cntr2
COc1ccccc1N=Cc1c(C)c(C#N)c2[nH]c3ccccc3n2c1=O	i	i	i	-6.2*	i	i	i	i	i
Cc1onc(-c2c(Cl)cccc2Cl)c1C(=O)ONC(=O)c1ccccc1	i	i	i	i	i	/	/	/	/
CCOc1ccc(C2C(C#N)=C(N)Oc3cc(C)n(CCN(C)C)c(=O)c32)cc1OCC (stereo not given)	i	i	i	-4.5*	i	i	i	i	i
CCC(C)NC(=O)CSc1nnc(-c2cc(OC)c(OC)c(OC)c2)c(-c2cc(OC)c(OC)c(OC)c2)n1 (stereo not given)	i	i	i	i	i	/	/	/	/
Cc1ccc(C(=O)Nc2cccnc2N2CCN(C)CC2)cc1	i	i	i	i	i	/	/	/	/
Cc1cc(C)n2nc(C(=O)N/N=C/c3cn(C)nc3C)nc2n1	i	i	i	i	i	/	/	/	/
COc1ccc(/C=C(\NC(=O)c2ccccc2)C(=O)NCCN2CCOCC2)cc1	i	i	i	i	i	/	/	/	/
CC1CCC(NC(=O)COC(=O)C2CC3CCCC(C2)C3=O)CC1 (stereo not given)	i	i	i	-7.9*	i	i	i	i	i
CC1C[C@@]2(NC(=O)NC2=O)C(C)CN1C (stereo not given in full)	i	i	i	-5.5*	i	i	i	i	i
CC(C)(C)NC(=O)NC(=O)CN1c2cccc3cccc(c23)S1(=O)=O	i	i	i	i	i	/	/	/	/
CCC(C(=O)N1CCN(c2ncccn2)CC1)c1ccccc1 (stereo not given)	i	i	i	-4.6*	i	i	i	i	i
COc1cc2c(cc1NC(=S)Nc1cccc3ccccc13)oc1ccccc12	i	i	i	i	i	/	/	/	/
Cc1cnc(NC(=O)CSc2nc3ccccc3s2)s1	i	i	i	i	i	/	/	/	/
CCC(C)NCCOc1cccc(Br)c1 (stereo not given)	i	i	i	-5*	i	i	i	i	i
Oc1c(Br)cc(Br)cc1C=Nc1cccc2ncccc12	i	i	i	-7.1*	i	83%*	i	i	i
N#C/C(=C\c1cn(-c2ccccc2)nc1-c1cccnc1)c1nnc2n1CCCCC2	i	i	i	i	i	/	/	/	/
O=C(Nc1ccc(Cl)cc1)c1cc2c(cc1O)[nH]c1ccccc12	i	i	i	-4.9*	i	54%*	i	i	i
Cc1ccc(-c2nnn(CC(=O)N(c3ccc(F)cc3)C(C(=O)NC3CCCC3)c3ccco3)n2)o1 (stereo not given)	i	i	i	i	i	/	/	/	/
COc1ccc(N(CC(=O)Nc2cc(C)ccc2C)S(=O)(=O)c2c(C)[nH]c(=O)[nH]c2=O)cc1	i	i	i	i	i	/	/	/	/
COc1ccc(OC)c(CNS(=O)(=O)c2cn(C)cn2)c1	i	i	i	-4.5*	i	i	i	i	i
Cc1cc(NC(=O)c2ccc(N3C(=O)CCC3=O)cc2)no1	i	i	i	-5.3*	i	i	i	i	i
CCOC(=O)c1c(NC(=O)Cn2cnc([N+](=O)[O-])n2)sc(C)c1C	i	i	i	i	i	/	/	/	/
NC(=O)C1CCN(CC(=O)Nc2cccc(C(=O)Nc3cccc(C(F)(F)F)c3)c2)CC1	i	i	i	-7*	i	84%*	i	i	i
O=C(c1ccco1)N1CCN(C(=O)c2ccccc2Oc2ccccc2)CC1	i	i	i	-4.6*	i	79%*	i	i	i
Cc1ccc(CNC(=O)C2CCN(S(=O)(=O)c3ccc4c(c3)CC(C)N4C(=O)C3CCC3)CC2)o1 (stereo not given)	i	i	i	i	i	/	/	/	/
SMILES	MrgX1 PAM	MrgX1 agonist	RGS4 block	MrgX1 antagonist	RGS4 act	MrgX1 ant reconf	HEK293 Ca flux	HEK293 Ca counter	HEK293 Ca cntr2
COc1cc([C@@H]2CC=C(C(=O)O)[C@H](c3ccc(Cl)cc3)N2S(=O)(=O)c2ccc(C)cc2)cc(OC)c1OC	i	i	/	i	/	/	/	/	/
Cc1ccc2c(c1)N(CC(=O)NC1CCCC(C)C1C)C(=O)c1cccnc1O2 (stereo not given)	i	i	i	i	i	/	/	/	/
CCc1ccccc1NC(=S)N(CCOC)C(C)c1ccco1 (stereo not given)	i	i	i	i	i	/	/	/	/
Cc1ccc(Cl)cc1NC(=O)c1cccc(OC(F)F)c1	i	i	i	-4.7*	i	i	i	i	i
Cc1ccc(N2CN(Cc3ccco3)CNC2=S)c(C)c1	i	i	i	-6.3*	i	i	i	i	i
COc1cccc(-c2nc(CS(=O)(=O)CC(=O)N3CCc4ccccc43)c(C)o2)c1	i	i	i	-4.9*	i	i	i	i	i
CCN(CCS(=O)(=O)c1ccc(Cl)cc1)C(=O)Nc1ccc(Cl)cc1	i	i	i	i	i	/	/	/	/
Nn1c(SCc2cccc3ccccc23)nnc1-c1ccco1	i	i	i	i	i	/	/	/	/
COc1cc(NC(=O)C2CSC3(C)CCC(=O)N23)c(OC)cc1Cl (stereo not given)	i	i	i	-7.8*	i	83%*	i	i	i
C=CCOc1c(Br)cc(/C=C2/C(=O)ON=C2C)cc1OC	i	i	i	i	i	/	/	/	/
CN1CCN(CC/C=C2/c3ccccc3Sc3ccc(S(=O)(=O)N(C)C)cc32)CC1	i	i	i	i	i	/	/	/	/
CCCCc1n[nH]c(=S)n1Cc1ccc(Cl)cc1	i	i	i	-5.7*	i	i	i	i	i
